Series [1] has as its system Escherichia coli. In words: Antibacterial activity against Escherichia coli BL21 AI after 20 hrs by broth microdilution assay. The format is functional. An outline of the steps: (§1)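 Nutrient-broth overnight cultures diluted in 1% TSB; E. coli BL21AI 7.5 × 10^5 cells/well, M. luteus ATCC 10240 2 × 10^6 cells/well. Peptides serially 2-fold diluted in 1% TSB from 128 to typically 0.5 μg/mL. Incubation at 37 °C; A595 read after 20 ± 2 h. MIC is the lowest concentration with absorbance not above medium only. Triplicate.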
On the technique in general: In broth dilution the organism is exposed to a series of concentrations in liquid medium.

Series [2] relates to Micrococcus luteus. In words: Antibacterial activity against Micrococcus luteus ATCC 10240 after 20 hrs by broth microdilution assay. The format is functional. To be noted: ATCC 10240, 20 h. An outline of the steps:
as §1

Series [3] has as its system HeLa. Description: Cytotoxicity against human HeLa cells at 600 ug/ml after 24 hrs by MTT assay. Format: cell-based. Summed up: (§2)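 HeLa (1.5 × 10^4/well, seeded overnight) or SH-SY5Y (2 × 10^4/well, differentiated 5 days with 10 μM trans-retinoic acid) in DMEM/Ham's F-12 with 5% or 15% FBS. Peptide added at 600 μg/mL for 24 h at 37 °C, 5% CO2. MTT 0.5 mg/mL for 4 h, then SDS/HCl for 16 h; A590 read against 650 nm. Normalized to PBS (100%); DMSO 12% as positive control.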

Series [4] concerns SH-SY5Y. Description: Cytotoxicity against human SH-SY5Y cells at 600 ug/ml after 24 hrs by MTT assay. The format is cell-based. Summed up:
as §2

On to H-VDKPPYLPRPRPPRRIYNRN-OH, for which the minimum inhibitory concentration (MIC) in series [1] was determined as 8 µg/mL; in series [2], 16 µg/mL.

As to H-VDKPPYLPRPRPPRRIYNNR-OH, the MIC in series [1] is 8 µg/mL; in series [2], 16 µg/mL.

Take H-VDKPPYLPRPTPPRRIYNNR-OH: the MIC turned out to be 128 µg/mL in series [1] and 64 µg/mL in series [2].

On to `CC[C@H](C)[C@H](NC(=O)[C@H](Cc1ccc(O)cc1)NC(=O)[C@@H](NC(=O)[C@@H]1CCCN1C(=O)[C@H](CCCNC(=N)N)NC(=O)[C@H](CC(N)=O)NC(=O)[C@H](CC(N)=O)NC(=O)CN)C(C)C)C(=O)N1CCC[C@H]1C(=O)N[C@@H](CCC(N)=O)C(=O)N1CCC[C@H]1C(=O)N[C@@H](CCCNC(=N)N)C(=O)N1CCC[C@H]1C(=O)N1CCC[C@H]1C(=O)N[C@@H](Cc1cnc[nH]1)C(=O)N1CCC[C@H]1C(=O)N[C@@H](CCCNC(=N)N)C(=O)N[C@@H](CC(C)C)C(=O)O` [APIDAECIN], for which the Activity entry in series [3] and in series [4] was “Non-toxic” each time.

As for H-VDKPPYLPRPPPPRRIYNNR-OH, the figures for the MIC in series [1] and in series [2] were 128 µg/mL and 64 µg/mL, respectively.

As for H-VDKPPYLPRPRPPRRIYNNR-NH2, the MIC in series [1] and in series [2] was 8 µg/mL each time.

Broadly, the MIC is the least concentration at which growth counts as inhibited. A low value points to a more susceptible organism.
